Activity calls are given as the source filed them. The rule behind the calls is not given here.
Key:
[1] = tested on: MDA-MB-468; test: Antiproliferative activity against MDA-MB-468 cells at 50 uM by MTT assay; assay type: functional, cell-based; conditions: Homo sapiens
[2] = molecular target: T1, Epidermal growth factor receptor (Homo sapiens, UniProt P00533); test: Inhibition of EGFR kinase activity at 100 uM in presence of 2.5 uM ATP; set-up: scale not given: the % may be the effect or the level left
Procedure, shortened: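 EGFR purified from A431 cells, pre-incubated 30 min with 100 µM compound before kinase activity measurement. ATP held at 2.5 µM, four times below the Km for this enzyme preparation. Control was 2% DMSO. Mean ± standard deviation from 2–5 experiments in triplicate.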

[3] = tested on: MDA-MB-435; test: Antiproliferative activity against MDA-MB-435 cells at 50 uM by MTT assay; assay type: functional, cell-based; conditions: Homo sapiens
[4] = tested on: BT-474; test: Antiproliferative activity against BT474 cells at 50 uM by MTT assay; assay type: functional, cell-based; conditions: Homo sapiens
[5] = tested on: A-431; test: Antiproliferative activity against A431 cells at 50 uM by MTT assay after 48 hrs; assay type: functional, cell-based; conditions: Homo sapiens
Procedure, shortened: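 A431 cells exposed to 50 µM compound for 2 days; viability read by MTT. Controls grown in 0.5% DMSO. Values are percentage of control, mean ± standard deviation from three experiments run in quadruplicate.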

[6] = molecular target: T1, Epidermal growth factor receptor; test: Inhibition of EGFR kinase activity at 10 uM; set-up: scale not given: the % may be the effect or the level left
[7] = tested on: A-431; test: Antiproliferative activity against A431 cells by MTT assay; assay type: functional, cell-based; conditions: Homo sapiens
Procedure, shortened: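 A431 cells grown with increasing compound concentrations; proliferation measured by MTT 48 h after treatment. Two experiments performed in triplicate.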

[8] = molecular target: T1, Epidermal growth factor receptor; test: Inhibition of EGFR kinase activity
Procedure, shortened: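 EGFR purified from A431 cells, incubated with compound at varying concentrations for 30 min at room temperature. Kinase reaction then started with ATP/MgCl2 and run 30 min at 30 °C. Activity expressed as percent of inhibitor-free control; mean ± standard deviation from 1 to 3 experiments in triplicate.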

T1 sequence (P00533 whole entry): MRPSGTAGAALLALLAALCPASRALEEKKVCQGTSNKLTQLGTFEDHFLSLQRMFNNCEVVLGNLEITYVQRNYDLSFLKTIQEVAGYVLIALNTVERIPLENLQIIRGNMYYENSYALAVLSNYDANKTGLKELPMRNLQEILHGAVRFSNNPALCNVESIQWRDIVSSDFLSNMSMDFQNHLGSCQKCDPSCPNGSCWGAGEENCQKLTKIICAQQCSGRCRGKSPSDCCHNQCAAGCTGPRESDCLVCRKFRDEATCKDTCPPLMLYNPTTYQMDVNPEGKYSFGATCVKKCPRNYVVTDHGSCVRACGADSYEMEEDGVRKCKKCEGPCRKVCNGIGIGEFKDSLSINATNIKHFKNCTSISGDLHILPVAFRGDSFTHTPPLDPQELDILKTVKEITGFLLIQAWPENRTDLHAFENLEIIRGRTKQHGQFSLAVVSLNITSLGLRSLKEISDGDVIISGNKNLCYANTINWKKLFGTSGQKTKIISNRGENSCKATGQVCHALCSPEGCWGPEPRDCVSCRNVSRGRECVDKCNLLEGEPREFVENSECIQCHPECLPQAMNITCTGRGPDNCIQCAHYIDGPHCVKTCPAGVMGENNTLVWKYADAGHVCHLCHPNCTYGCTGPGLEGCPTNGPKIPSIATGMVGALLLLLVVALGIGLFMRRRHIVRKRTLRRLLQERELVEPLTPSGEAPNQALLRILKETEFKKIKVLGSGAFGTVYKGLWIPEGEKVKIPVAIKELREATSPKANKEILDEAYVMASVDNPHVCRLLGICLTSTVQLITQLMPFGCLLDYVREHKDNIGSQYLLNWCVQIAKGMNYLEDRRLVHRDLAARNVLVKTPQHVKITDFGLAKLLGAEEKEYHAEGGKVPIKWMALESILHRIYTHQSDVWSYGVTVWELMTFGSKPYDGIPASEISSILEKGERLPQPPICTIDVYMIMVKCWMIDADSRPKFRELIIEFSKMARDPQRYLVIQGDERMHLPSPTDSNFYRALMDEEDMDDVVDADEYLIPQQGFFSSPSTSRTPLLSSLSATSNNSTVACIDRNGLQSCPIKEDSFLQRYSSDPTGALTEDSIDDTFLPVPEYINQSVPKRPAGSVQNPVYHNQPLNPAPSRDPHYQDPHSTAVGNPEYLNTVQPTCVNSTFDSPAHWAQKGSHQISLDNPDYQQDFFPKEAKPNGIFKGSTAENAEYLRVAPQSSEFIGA

| Activity [2] [%] | Activity [6] | IC50 [7] [µM] | IC50 [8] [µM] | SMILES | Activity [1] | Activity [3] | Activity [4] | Activity [5] |
| --- | --- | --- | --- | --- | --- | --- | --- | --- |
| 44.5 | inactive |  |  | Nc1[nH]nc2nc(-c3ccco3)c3c(c12)CCCC3 | Active | Active | Active | Active |
| 55.3 | inactive |  |  | C=CCOc1ccc2c(c1)C(=NO)c1cc(OCC=C)ccc1-2 | Active | Active | Active | Active |
| 50.3 | inactive | 6 |  | O=NC1=C(NNc2ccccc2)C(=O)c2ccccc21 | Active | Active | Active |  |
| 41.1 | inactive |  |  | O=C(CSc1nc(O)cc(-c2ccccc2)n1)N1c2ccccc2CCc2ccccc21 | Active | Active | Active | Active |
| 48.4 | 40% |  | 15 | Cc1cccc(-n2ncc3c(NCc4ccc5c(c4)OCO5)ncnc32)c1 | Active | Active | Active | Active |
| 44.1 | inactive |  |  | Cc1ccc(-c2cc(NC(=O)c3cccs3)[nH]n2)cc1 | inactive | inactive | inactive | inactive |
| 50 | inactive | 1 |  | Oc1[nH]c2ccc(I)cc2c1/N=N/c1cccc2cccnc12 | Active | Active | Active | Active |

— ChEMBL document CHEMBL1146933, “In silico identification of novel EGFR inhibitors with antiproliferative activity against cancer cells” (Bioorg Med Chem Lett, 2006)
